Test results taken from ChEMBL document CHEMBL4406834, “Phenylthiazoles with nitrogenous side chain: An approach to overcome molecular obesity” (Eur J Med Chem, 2019).
Converted amounts (≈) assume the structure as drawn.

Key:
Format in all cases: functional
Staphylococcus aureus [1] = test: Antibacterial activity against methicillin-resistant Staphylococcus aureus NRS384 USA300 after 18 to 20 hrs by broth microdilution assay
Method in brief: (§1)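 Broth microdilution per CLSI. Strains grown aerobically overnight on tryptone soy agar at 37 °C, adjusted to 0.5 McFarland, then diluted in cation-adjusted Mueller-Hinton broth to about 5 × 10^5 CFU/mL. Compounds (10 mg/mL DMSO stocks) serially diluted. Incubated aerobically at 37 °C for 18-20 h. MIC is the lowest concentration with no visible growth.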

Streptococcus pneumoniae [2] = test: Bactericidal activity against methicillin-resistant Streptococcus pneumoniae ATCC 700677 incubated for 18 to 20 hrs followed by replating on tryptic soy agar plate and further incubated for 18 to 24 hrs by CLSI-based broth microdilution assay
Method in brief: (§2)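 MBC: after the broth microdilution MIC (CAMHB, ~5 × 10^5 CFU/mL, 37 °C, 18-20 h), 4 µL from wells without growth plated onto tryptic soy agar. Plates incubated 37 °C for 18-20 h. MBC is the lowest concentration giving 99.9% reduction in growth.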

Streptococcus pneumoniae [3] = test: Bactericidal activity against cephalosporin-resistant Streptococcus pneumoniae ATCC 51916 incubated for 18 to 20 hrs followed by replating on tryptic soy agar plate and further incubated for 18 to 24 hrs by CLSI-based broth microdilution assay; method in brief: as §2
Listeria monocytogenes [4] = test: Bactericidal activity against Listeria monocytogenes ATCC 19111 incubated for 18 to 20 hrs followed by replating on tryptic soy agar plate and further incubated for 18 to 24 hrs by CLSI-based broth microdilution assay
Enterococcus faecium [5] = test: Bactericidal activity against vancomycin-resistant Enterococcus faecium ATCC 700221 incubated for 18 to 20 hrs followed by replating on tryptic soy agar plate and further incubated for 18 to 24 hrs by CLSI-based broth microdilution assay; method in brief: as §2
Enterococcus faecalis = test: Bactericidal activity against vancomycin-resistant Enterococcus faecalis ATCC 51299 incubated for 18 to 20 hrs followed by replating on tryptic soy agar plate and further incubated for 18 to 24 hrs by CLSI-based broth microdilution assay; method in brief: as §2
[6] = system: Staphylococcus epidermidis; test: Bactericidal activity against methicillin-resistant Staphylococcus epidermidis NRS101 incubated for 18 to 20 hrs followed by replating on tryptic soy agar plate and further incubated for 18 to 24 hrs by CLSI-based broth microdilution assay
Listeria monocytogenes [7] = test: Antibacterial activity against Listeria monocytogenes ATCC 19111 after 18 to 20 hrs by CLSI-based broth microdilution assay
Enterococcus faecium [8] = test: Antibacterial activity against vancomycin-resistant Enterococcus faecium ATCC 700221 after 18 to 20 hrs by CLSI-based broth microdilution assay; method in brief: as §1
[9] = system: Staphylococcus epidermidis; test: Antibacterial activity against methicillin-resistant Staphylococcus epidermidis NRS101 after 18 to 20 hrs by CLSI-based broth microdilution assay; method in brief: as §1
Staphylococcus aureus [10] = test: Bactericidal activity against vancomycin-resistant Staphylococcus aureus 12 incubated for 18 to 20 hrs followed by replating on tryptic soy agar plate and further incubated for 18 to 24 hrs by CLSI-based broth microdilution assay; method in brief: as §2
Staphylococcus aureus [11] = test: Bactericidal activity against vancomycin-resistant Staphylococcus aureus 10 incubated for 18 to 20 hrs followed by replating on tryptic soy agar plate and further incubated for 18 to 24 hrs by CLSI-based broth microdilution assay; method in brief: as §2
Staphylococcus aureus [12] = test: Bactericidal activity against methicilline-resistant Staphylococcus aureus NRS386 USA700 incubated for 18 to 20 hrs followed by replating on tryptic soy agar plate and further incubated for 18 to 24 hrs by CLSI-based broth microdilution assay; method in brief: as §2
Staphylococcus aureus [13] = test: Bactericidal activity against methicilline-resistant Staphylococcus aureus NRS385 USA500 incubated for 18 to 20 hrs followed by replating on tryptic soy agar plate and further incubated for 18 to 24 hrs by CLSI-based broth microdilution assay; method in brief: as §2
Staphylococcus aureus [14] = test: Bactericidal activity against methicilline-resistant Staphylococcus aureus NRS384 USA300 incubated for 18 to 20 hrs followed by replating on tryptic soy agar plate and further incubated for 18 to 24 hrs by CLSI-based broth microdilution assay; method in brief: as §2
Staphylococcus aureus [15] = test: Bactericidal activity against methicilline-resistant Staphylococcus aureus NRS123 USA400 incubated for 18 to 20 hrs followed by replating on tryptic soy agar plate and further incubated for 18 to 24 hrs by CLSI-based broth microdilution assay; method in brief: as §2
Staphylococcus aureus [16] = test: Bactericidal activity against methicilline-resistant Staphylococcus aureus NRS-119 incubated for 18 to 20 hrs followed by replating on tryptic soy agar plate and further incubated for 18 to 24 hrs by CLSI-based broth microdilution assay; method in brief: as §2
Staphylococcus aureus [17] = test: Bactericidal activity against methicilline-sensitive Staphylococcus aureus NRS-107 incubated for 18 to 20 hrs followed by replating on tryptic soy agar plate and further incubated for 18 to 24 hrs by CLSI-based broth microdilution assay; method in brief: as §2
Staphylococcus aureus [18] = test: Bactericidal activity against methicilline-sensitive Staphylococcus aureus ATCC 6538 incubated for 18 to 20 hrs followed by replating on tryptic soy agar plate and further incubated for 18 to 24 hrs by CLSI-based broth microdilution assay; method in brief: as §2
Staphylococcus aureus [19] = test: Bactericidal activity against Staphylococcus aureus ATCC BAA42 incubated for 18 to 20 hrs followed by replating on tryptic soy agar plate and further incubated for 18 to 24 hrs by CLSI-based broth microdilution assay; method in brief: as §2
Staphylococcus aureus [20] = test: Antibacterial activity against vancomycin-resistant Staphylococcus aureus 12 after 18 to 20 hrs by CLSI-based broth microdilution assay; method in brief: as §1
Staphylococcus aureus [21] = test: Antibacterial activity against vancomycin-resistant Staphylococcus aureus 10 after 18 to 20 hrs by CLSI-based broth microdilution assay; method in brief: as §1
Staphylococcus aureus [22] = test: Antibacterial activity against methicilline-resistant Staphylococcus aureus NRS385 USA500 after 18 to 20 hrs by CLSI-based broth microdilution assay; method in brief: as §1
Staphylococcus aureus [23] = test: Antibacterial activity against methicilline-resistant Staphylococcus aureus NRS386 USA700 after 18 to 20 hrs by CLSI-based broth microdilution assay; method in brief: as §1
Staphylococcus aureus [24] = test: Antibacterial activity against methicilline-resistant Staphylococcus aureus NRS384 USA300 after 18 to 20 hrs by CLSI-based broth microdilution assay; method in brief: as §1
Staphylococcus aureus [25] = test: Antibacterial activity against methicilline-resistant Staphylococcus aureus NRS123 USA400 after 18 to 20 hrs by CLSI-based broth microdilution assay; method in brief: as §1
Staphylococcus aureus [26] = test: Antibacterial activity against methicilline-resistant Staphylococcus aureus NRS-119 after 18 to 20 hrs by CLSI-based broth microdilution assay; method in brief: as §1
Staphylococcus aureus [27] = test: Antibacterial activity against methicilline-sensitive Staphylococcus aureus ATCC 6538 after 18 to 20 hrs by CLSI-based broth microdilution assay; method in brief: as §1
Staphylococcus aureus [28] = test: Antibacterial activity against methicilline-sensitive Staphylococcus aureus NRS-107 after 18 to 20 hrs by CLSI-based broth microdilution assay; method in brief: as §1
Staphylococcus aureus [29] = test: Antibacterial activity against Staphylococcus aureus ATCC BAA42 after 18 to 20 hrs by CLSI-based broth microdilution assay; method in brief: as §1

`C/C(=N\NC(=N)N)c1sc(-c2ccc(N3CCN(C)CC3)cc2)nc1C` showed an MIC (Staphylococcus aureus [1]) of 64 mg/L (≈ 172 µM).
Work on `C/C(=N\NC(=N)N)c1sc(-c2ccc(N3CCCCC3C)cc2)nc1C` (centres undefined) yielded an MIC (Staphylococcus aureus [1]) of 8 mg/L (≈ 21.6 µM).
In the case of `C/C(=N\NC(=N)N)c1sc(-c2ccc(N3CCCCCC3)cc2)nc1C`, the MIC (Staphylococcus aureus [1]) is reported as > 128 mg/L.
`CC(=O)NC[C@H]1CN(c2ccc(N3CCOCC3)c(F)c2)C(=O)O1` [LINEZOLID] showed an MBC (Streptococcus pneumoniae [2]) of 16 mg/L (≈ 47.4 µM), an MBC (Streptococcus pneumoniae [3]) of 32 mg/L (≈ 94.9 µM) and an MBC (Listeria monocytogenes [4]) of 32 mg/L (≈ 94.9 µM). For the same compound, the MBC (Enterococcus faecium [5]) was 16 mg/L (≈ 47.4 µM), the MBC (Enterococcus faecalis) was 16 mg/L (≈ 47.4 µM) and the MBC [6] was 8 mg/L (≈ 23.7 µM). For the same compound, the MIC (Listeria monocytogenes [7]) was ≤ 0.5 mg/L, the MIC (Enterococcus faecium [8]) was 1 mg/L (≈ 2.96 µM) and the MIC [9] was 0.5 mg/L (≈ 1.48 µM). For the same compound, the MBC (Staphylococcus aureus [10]) was 64 mg/L (≈ 190 µM), the MBC (Staphylococcus aureus [11]) was > 64 mg/L and the MBC (Staphylococcus aureus [12]) was 16 mg/L (≈ 47.4 µM). The MBC (Staphylococcus aureus [13]) was 32 mg/L (≈ 94.9 µM), the MBC (Staphylococcus aureus [14]) was 32 mg/L (≈ 94.9 µM) and the MBC (Staphylococcus aureus [15]) was 64 mg/L (≈ 190 µM). The MBC (Staphylococcus aureus [16]) was > 64 mg/L, the MBC (Staphylococcus aureus [17]) was 64 mg/L (≈ 190 µM) and the MBC (Staphylococcus aureus [18]) was 16 mg/L (≈ 47.4 µM). The MBC (Staphylococcus aureus [19]) was 16 mg/L (≈ 47.4 µM), the MIC (Staphylococcus aureus [20]) was 1 mg/L (≈ 2.96 µM) and the MIC (Staphylococcus aureus [21]) was 1 mg/L (≈ 2.96 µM). For the same compound, the MIC (Staphylococcus aureus [22]) was 1 mg/L (≈ 2.96 µM), the MIC (Staphylococcus aureus [23]) was 1 mg/L (≈ 2.96 µM) and the MIC (Staphylococcus aureus [24]) was 1 mg/L (≈ 2.96 µM). It also gave an MIC (Staphylococcus aureus [25]) of 1 mg/L (≈ 2.96 µM), an MIC (Staphylococcus aureus [26]) of 64 mg/L (≈ 190 µM) and an MIC (Staphylococcus aureus [27]) of 1 mg/L (≈ 2.96 µM). For the same compound, the MIC (Staphylococcus aureus [28]) was 1 mg/L (≈ 2.96 µM), the MIC (Staphylococcus aureus [29]) was 1 mg/L (≈ 2.96 µM) and the MIC (Staphylococcus aureus [1]) was 1 mg/L (≈ 2.96 µM).
`C/C(=N\NC(=N)N)c1sc(-c2ccc(N3CCC(C)CC3)cc2)nc1C` gave an MIC (Staphylococcus aureus [1]) of 16 mg/L (≈ 43.2 µM).
